Data set [1] deals with DU-145. Kind of data set: Antiproliferative activity against human DU145 cells after 72 hrs after ATPlite kit assay. Format: functional, cell-based. To be noted: DU-145, 72 h. The method in brief:
(§1)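 10,000 cells per well plated, incubated overnight, then exposed to increasing compound concentrations for 72 h. Viability read by ATPlite luminescence. IC50 obtained by linear regression. Prostate lines (DU145, PC-3, LNCaP) are ATCC stocks. LNCaP culture was modified from the earlier method.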

For data set [2], the system named is LNCaP. The experiment in a line: Antiproliferative activity against human LNCAP cells after 72 hrs after ATPlite kit assay. Type of data set: functional, cell-based. The method in brief: as §1
Data set [3] has as its system PC-3. Kind of data set: Antiproliferative activity against human PC3 cells after 72 hrs after ATPlite kit assay. Format: functional, cell-based. The note with it: PC-3, 72 h. The method in brief:
as §1
Background: In ATP-based viability assays light output follows the ATP content of the culture.

The test system of data set [4] is Hepatitis C virus. The experiment in a line: Antiviral activity against HCV JFH1 infected in human Huh7.5.1 cells assessed as reduction in viral proteins at non-cytotoxic concentration after 72 hrs post compound dose by Western blotting method. The note with it: Hepacivirus hominis, Huh-7. Format: functional, organism-based. (Immunoblotting shows a protein as a band on a membrane.)

Data set [5] is described as follows: Antiproliferative activity against human Huh7.5.1 cells after 72 hrs after ATPlite kit assay. To be noted: Huh-7, 72 h. Type of data set: functional, cell-based. The gist of the method:
as §1

Data set [6] deals with Cytochrome P450 2C9 (Homo sapiens, UniProt P11712). Kind of data set: Inhibition of CYP2C9 in pooled human liver microsomes assessed as reduction in enzyme-mediated (S)-warfarin 7-hydroxylation by HPLC/MS-MS method. Format: ADME, Microsome. The method in brief: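 Pooled HLM (0.1 mg/mL microsomal protein) incubated with (S)-warfarin 4 µM and compound at 1, 10 or 100 µM in 100 mM potassium phosphate, pH 7.4. Vehicle controls held 0.75% MeOH (v/v). Sulfaphenazole 1 µM served as positive control. 7-Hydroxywarfarin measured by HPLC/MS-MS. Means ± SD of triplicate incubations; two-way ANOVA with Tukey post hoc test.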
Sequence of Cytochrome P450 2C9 (P11712 whole entry): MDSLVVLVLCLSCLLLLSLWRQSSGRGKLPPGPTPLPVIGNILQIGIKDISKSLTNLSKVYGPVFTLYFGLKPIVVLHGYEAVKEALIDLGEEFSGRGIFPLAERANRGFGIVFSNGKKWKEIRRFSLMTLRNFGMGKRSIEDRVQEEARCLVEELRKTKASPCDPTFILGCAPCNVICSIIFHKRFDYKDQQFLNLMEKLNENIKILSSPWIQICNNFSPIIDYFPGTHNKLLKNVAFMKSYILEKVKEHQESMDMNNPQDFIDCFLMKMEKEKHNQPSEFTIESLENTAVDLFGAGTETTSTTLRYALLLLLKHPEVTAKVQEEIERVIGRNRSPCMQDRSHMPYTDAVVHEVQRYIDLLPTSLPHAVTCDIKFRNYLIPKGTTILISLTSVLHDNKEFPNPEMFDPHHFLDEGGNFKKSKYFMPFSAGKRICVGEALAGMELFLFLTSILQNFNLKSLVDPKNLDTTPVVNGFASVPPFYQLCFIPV
Background: Liver microsomes are vesicles of endoplasmic reticulum, rich in cytochrome P450 enzymes.

Data set [7] concerns Hepatitis C virus. Kind of data set: Antiviral activity against HCV JFH1 infected in human Huh7.5.1 cells assessed as reduction in viral proteins after 72 hrs post compound dose by Western blotting method. Type of data set: functional, organism-based, Hepacivirus hominis. To be noted: JFH1, Huh-7, 72 h.

SMILES strings stand for the structures. Activity calls are given as the source filed them. No cut-off for these calls is given here.

The IC50 is the point on the concentration scale where inhibition reaches its midpoint. Take `COC[C@@H]1Oc2ccc([C@H]3Oc4cc(OC)cc(O)c4C(=O)[C@@H]3O)cc2O[C@H]1c1ccc(OC)c(OC)c1`: the IC50 in data set [1] worked out at 16.8 µM; in data set [2], 19.8 µM; in data set [3], 21.9 µM.
As to `COc1cc(O)c2c(c1)O[C@H](c1ccc3c(c1)O[C@@H](c1ccc(OC)c(OC)c1)[C@H](CO)O3)[C@@H](O)C2=O`, the 50% inhibitory concentration (IC50) worked out at 10 µM in data set [1], 11.3 µM in data set [2], 13.5 µM in data set [5] and 8.1 µM in data set [3]. In addition, the outcome in data set [4] was Active.
As for `COc1cc(O)c2c(c1)O[C@H](c1ccc3c(c1)O[C@@H](c1ccc(O)c(OC)c1)[C@H](CO)O3)[C@@H](O)C2=O`, the IC50 amounted to 19.3 µM in data set [1], 20.1 µM in data set [2], 13.3 µM in data set [5] and 16.9 µM in data set [3]. Moreover, in data set [4], the result was Active.
As to `COc1cc(OC)c2c(c1)O[C@H](c1ccc3c(c1)O[C@@H](c1ccc(OC)c(OC)c1)[C@H](CO)O3)[C@@H](O)C2=O`, the concentration for half-maximal inhibition (IC50) in data set [1] is 46.9 µM; in data set [2] it was 40.7 µM; in data set [5] it was 25.5 µM; in data set [3], 36.3 µM. Besides, in data set [4], the result was Active.
For `COC[C@@H]1Oc2ccc([C@H]3Oc4cc(OC)cc(OC)c4C(=O)[C@@H]3O)cc2O[C@H]1c1ccc(OC)c(OC)c1`, the IC50 in data set [1] was found to be 24 µM; in data set [2], 30.1 µM; in data set [5], 15.6 µM; in data set [3], 14.4 µM. In addition, the outcome in data set [4] was Active. The “inhibition (INH)” value in data set [6] (human, microsomes) is listed as “Not Active”.
For `COc1cc([C@@H]2Oc3cc([C@H]4Oc5cc(O)cc(O)c5C(=O)[C@@H]4O)ccc3O[C@H]2CO)ccc1O` [SILYBIN B], the IC50 turned out to be 61.8 µM in data set [1]; 40 µM in data set [7]; 69.6 µM in data set [2]; 56.2 µM in data set [5]; 8.2 µM in data set [6]; 60.5 µM in data set [3].

For the origin of these results see ChEMBL document CHEMBL2311246 (Bioorg Med Chem, 2013).
